Measurements taken from ChEMBL document CHEMBL1126803, “Stereospecific and selective 5-HT2 antagonism in a series of 5-substituted trans-1-piperazino-3-phenylindans” (J Med Chem, 1993).
Values joined by “and” are separate entries in the source; they are usually repeats but may differ in a detail not shown here. Equal values may be shown once.

Assays:
[1] = target: Serotonin 2 (5-HT2) receptor (Rattus norvegicus, UniProt P30994+P08909+P14842); assay: Displacement of [3H]ketanserin from 5-hydroxytryptamine 2 receptor in rat cortical membranes; format: cell membranes, Membrane
In short: (§1)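 Radioligand displacement from rat brain membranes: 3H-ketanserin on cortical membranes (5-HT2), 3H-prazosin on whole brain membranes (alpha1), 3H-spiperone on striatal membranes (D2). Two full concentration-effect curves per compound, each with five test drug concentrations in triplicate spanning three decades. IC50 estimated from curves on a log-concentration scale. Outliers beyond 3 times the sd-ratio were discarded after extra determinations.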

[2] = target: T1, Adrenergic receptor alpha-1 (Rattus norvegicus, UniProt P15823+P23944+P43140); assay: Displacement of [3H]prazosin from alpha-1 adrenoceptors in whole rat brain membranes; format: cell membranes; in short: as §1
T1 sequence (P15823 whole entry): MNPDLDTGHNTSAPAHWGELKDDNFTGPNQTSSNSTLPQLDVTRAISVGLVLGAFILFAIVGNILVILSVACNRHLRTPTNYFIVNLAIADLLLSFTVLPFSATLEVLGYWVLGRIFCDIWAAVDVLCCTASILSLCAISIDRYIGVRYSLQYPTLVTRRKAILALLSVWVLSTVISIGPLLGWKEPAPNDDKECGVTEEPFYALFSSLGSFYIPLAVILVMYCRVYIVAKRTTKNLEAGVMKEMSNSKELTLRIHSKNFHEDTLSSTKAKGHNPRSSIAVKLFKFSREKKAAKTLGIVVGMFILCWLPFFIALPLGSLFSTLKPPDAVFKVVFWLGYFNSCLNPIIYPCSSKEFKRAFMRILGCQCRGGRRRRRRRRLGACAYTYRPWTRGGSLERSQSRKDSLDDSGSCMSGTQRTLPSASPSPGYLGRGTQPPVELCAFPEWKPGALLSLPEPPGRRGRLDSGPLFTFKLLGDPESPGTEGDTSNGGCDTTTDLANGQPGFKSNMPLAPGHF
T1 sequence (P23944 whole entry): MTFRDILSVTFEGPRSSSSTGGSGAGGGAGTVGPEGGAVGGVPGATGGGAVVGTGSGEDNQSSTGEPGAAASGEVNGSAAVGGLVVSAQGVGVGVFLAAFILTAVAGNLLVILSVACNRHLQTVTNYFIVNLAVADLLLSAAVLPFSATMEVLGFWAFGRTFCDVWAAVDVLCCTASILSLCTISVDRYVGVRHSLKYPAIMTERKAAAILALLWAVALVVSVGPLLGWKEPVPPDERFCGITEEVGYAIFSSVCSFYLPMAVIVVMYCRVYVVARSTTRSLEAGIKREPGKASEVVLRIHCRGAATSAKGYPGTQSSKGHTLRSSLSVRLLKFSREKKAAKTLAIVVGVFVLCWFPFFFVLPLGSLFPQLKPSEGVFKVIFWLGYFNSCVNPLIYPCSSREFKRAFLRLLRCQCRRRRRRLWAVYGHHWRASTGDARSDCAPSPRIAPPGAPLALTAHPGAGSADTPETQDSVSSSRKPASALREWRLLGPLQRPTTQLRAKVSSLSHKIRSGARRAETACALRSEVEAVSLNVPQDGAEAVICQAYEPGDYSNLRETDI
T1 sequence (P43140 whole entry): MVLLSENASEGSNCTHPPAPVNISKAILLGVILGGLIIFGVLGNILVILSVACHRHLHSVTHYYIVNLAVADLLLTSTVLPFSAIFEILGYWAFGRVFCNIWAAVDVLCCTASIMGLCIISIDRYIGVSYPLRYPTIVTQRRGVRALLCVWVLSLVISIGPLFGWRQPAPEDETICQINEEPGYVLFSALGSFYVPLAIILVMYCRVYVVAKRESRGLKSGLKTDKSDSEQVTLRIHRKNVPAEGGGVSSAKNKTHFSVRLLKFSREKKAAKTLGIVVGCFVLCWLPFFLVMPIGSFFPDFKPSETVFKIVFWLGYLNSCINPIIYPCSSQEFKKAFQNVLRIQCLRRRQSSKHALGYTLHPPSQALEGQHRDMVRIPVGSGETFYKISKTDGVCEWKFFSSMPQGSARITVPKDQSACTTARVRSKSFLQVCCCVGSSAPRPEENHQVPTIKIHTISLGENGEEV

Rattus norvegicus [3] = species: Rattus norvegicus; assay: Tested for inhibition of pergolide-induced rotation in 6-OH-DA-lesioned rats after 2 hr; format: functional
In short: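 Unilateral 6-OHDA-lesioned rats were given test drug sc 2 h before pergolide (0.05 µmol/kg, sc), which induces contralateral circling. Each dose's effect was expressed as percent of the mean of control sessions held 1 week before and 1 week after the test session in the same rat. At least four rats per dose; ED50 by log-probit analysis.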

Rattus norvegicus [4] = species: Rattus norvegicus; assay: Tested for inhibition of quipazine-induced head twitches in rats after 2 hours of pretreatment; format: functional
In short: (§2)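 Test drug was given sc or po to rats 2 or 24 h before quipazine (15 µmol/kg, sc). Head twitches were counted 30-40 min after quipazine, at least four animals per dose. Counts were expressed as percent of a quipazine-only control group.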

Rattus norvegicus [5] = species: Rattus norvegicus; assay: Tested for inhibition of quipazine-induced head twitches in rats after 24 hours of pretreatment; format: functional; in short: as §2
D(2) dopamine receptor = D(2) dopamine receptor (Rattus norvegicus, UniProt P61169); assay: Displacement of [3H]spiperone from dopamine D2 receptors in rat striatal membranes; format: cell membranes, Membrane; in short: as §1
D(2) dopamine receptor, sequence (P61169 whole entry): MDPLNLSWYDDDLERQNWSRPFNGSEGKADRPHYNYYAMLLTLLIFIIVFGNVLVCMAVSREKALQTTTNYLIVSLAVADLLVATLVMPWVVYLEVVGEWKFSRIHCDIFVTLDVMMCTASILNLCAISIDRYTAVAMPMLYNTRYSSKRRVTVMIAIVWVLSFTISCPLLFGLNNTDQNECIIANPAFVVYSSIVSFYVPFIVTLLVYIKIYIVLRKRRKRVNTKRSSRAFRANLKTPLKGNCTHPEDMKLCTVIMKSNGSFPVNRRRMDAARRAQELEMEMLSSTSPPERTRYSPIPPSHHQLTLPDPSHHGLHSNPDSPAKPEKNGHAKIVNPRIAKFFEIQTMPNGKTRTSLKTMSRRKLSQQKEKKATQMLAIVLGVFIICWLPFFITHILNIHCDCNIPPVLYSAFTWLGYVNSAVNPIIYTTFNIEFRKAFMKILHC

Rattus norvegicus [6] = species: Rattus norvegicus; assay: Inhibition of quipazine-induced head twitches in rats after 2 hrs of pretreatment; format: functional; in short: as §2
Rattus norvegicus [7] = species: Rattus norvegicus; assay: Tested for inhibition of quipazine-induced head twitches after 24 hours of pretreatment; format: functional; in short: as §2
Rattus norvegicus [8] = species: Rattus norvegicus; assay: Tested for inhibition of dopamine uptake in rat brain membranes; format: functional, Membrane
Rattus norvegicus [9] = species: Rattus norvegicus; assay: Tested for inhibition of norepinephrine uptake in rat brain membranes; format: functional, Membrane
[10] = Rattus norvegicus, read-out: ED50

Compound	IC50 [1]	IC50 [2]	ED50 (Rattus norvegicus [3])	ED50 (Rattus norvegicus [4])	ED50 (Rattus norvegicus [5])	IC50 (D(2) dopamine receptor)	ED50 (Rattus norvegicus [6]; [10])	ED50 (Rattus norvegicus [7])	ED50 (Rattus norvegicus [6])	IC50 (Rattus norvegicus [8])	IC50 (Rattus norvegicus [9])
Fc1ccc(C2CC(N3CCN(CCN4CCNC4=S)CC3)c3ccc(Cl)cc32)cc1.O=C(O)/C=C\C(=O)O (configuration not stated)	1.5 nM	52 nM	> 14 µmol/kg	0.077 µmol/kg	1.4 µmol/kg						
Fc1ccc(C2CC(N3CCN(CCN4CCN=C4S)CC3)c3ccc(F)cc32)cc1.O=C(O)/C=C\C(=O)O.O=C(O)/C=C\C(=O)O (configuration not stated)	1.5 nM	110 nM	> 15 µmol/kg			230 nM	0.12 µmol/kg	0.62 µmol/kg			
O=C(O)/C=C\C(=O)O.O=C(O)/C=C\C(=O)O.O=C1NCCCN1CCN1CCN(C2CC(c3ccc(F)cc3)c3cc(F)ccc32)CC1 (single isomer, unassigned; (+))	1.1 nM	41 nM	> 15 µmol/kg			280 nM			0.029 µM/kg and 0.07 µM/kg		
Cc1nc2sccn2c(=O)c1CCN1CCC(=C(c2ccc(F)cc2)c2ccc(F)cc2)CC1 [RITANSERIN]			> 21 µmol/kg								
O=C1NCCN1CCN1CCN([C@@H]2C[C@@H](c3ccc(F)cc3)c3ccccc32)CC1 [IRINDALONE]		2.6 nM	7.4 µmol/kg				0.58 µmol/kg	0.75 µmol/kg			
Cl.Cl.OCCN1CCN(C2CC(c3ccc(F)cc3)c3cc(Cl)ccc32)CC1 (single isomer, unassigned; (+))	230 nM	2500 nM				6300 nM			>2.8 µM/kg		
Cl.Cl.Fc1ccc(C2CC(N3CCN(CCN4CCCNC4=S)CC3)c3ccc(Cl)cc32)cc1 (stereo in doubt; (-)-39)	0.75 nM	67 nM	> 18 µmol/kg			33 nM	0.041 µmol/kg	0.021 µmol/kg			
CC(C)N1CCN(CCN2CCN(C3CC(c4ccc(F)cc4)c4cc(Cl)ccc43)CC2)C1=O.O=C(O)/C=C\C(=O)O.O=C(O)/C=C\C(=O)O (stereo in doubt; (+)-20)	75 nM	340 nM				1300 nM			>7 µM/kg	70 nM	50 nM
Fc1ccc(C2CC(N3CCN(CCN4CCCN=C4S)CC3)c3ccc(F)cc32)cc1.O=C(O)/C=C\C(=O)O.O=C(O)/C=C\C(=O)O (configuration not stated)	1.7 nM	110 nM				220 nM	0.039 µmol/kg				
Cl.Cl.OCCN1CCN(C2CC(c3ccc(F)cc3)c3cc(Cl)ccc32)CC1 (single isomer, unassigned; (-))	11 nM	210 nM				370 nM			0.86 µM/kg		
CC(C)N1CCN(CCN2CCN(C3CC(c4ccc(F)cc4)c4cc(Cl)ccc43)CC2)C1=O.O=C(O)/C=C\C(=O)O.O=C(O)/C=C\C(=O)O (single isomer, unassigned; (-))	1.1 nM	210 nM	> 14 µmol/kg			200 nM				1900 nM	2900 nM
O=C(O)/C=C\C(=O)O.O=C(O)/C=C\C(=O)O.O=C1NCCCN1CCN1CCN(C2CC(c3ccc(F)cc3)c3cc(Cl)ccc32)CC1 (single isomer, unassigned; (-))	1.3 nM	62 nM	> 15 µmol/kg		0.072 µmol/kg	94 nM	0.11 µmol/kg				
O=C(O)/C=C\C(=O)O.O=C(O)/C=C\C(=O)O.O=c1[nH]c2ccccc2c(=O)n1CCN1CCN(C2CC(c3ccc(F)cc3)c3cc(Cl)ccc32)CC1 (configuration not stated)	3.8 nM	78 nM				93 nM	> 3.3 µmol/kg				
Cl.Cl.Fc1ccc(C2CC(N3CCN(CCN4CCCNC4=S)CC3)c3ccc(F)cc32)cc1 (single isomer, unassigned; (+))	0.95 nM	43 nM	> 37 µmol/kg			140 nM	0.017 µmol/kg	0.011 µmol/kg			
